STAT1 blocker: reduces IFN-gamma driven STAT1 reporter signal. NIH 3T3 STAT1-luciferase reporter, luminescence. inhibition, % at 5.5 µM. 200,000 tested, 0.35% active;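 active = inhibition above a set limit, the mean inhibition across all tested compounds plus 3 SD, cut at about 34% in these data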;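 note: 0% = IFN-gamma with DMSO and 100% = IFN-gamma with 300 µM nifuroxazide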
STAT1 activator: increases IFN-gamma driven STAT1 reporter signal; NIH 3T3 STAT1-luciferase reporter, luminescence; 100% = IFN-gamma alone, no compound; activation (% of control), % at 5.5 µM; 200,000 tested, 2.6% active;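 active = activation above the screen-wide mean activation plus 3 SD, cut at about 130% in these data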;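 note: raw ratio to IFN-gamma control signal so 100% means no change and 0% no light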
STAT3 activator: increases IL-6 driven STAT3 reporter signal; U3A cells, IL-6 STAT3-luciferase reporter, luminescence; 100% = signal with IL-6 EC80 alone; activation (% of control), % at 5.6 µM; 190,000 tested, 0.91% active; AID 871;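 active = activation above the screen-wide mean of compound activation plus 3 SD, cut at about 130% in these data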;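 note: 0% = background luminescence of wells with medium and substrate only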
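Test system: STAT3-luciferase reporter U3A cells; Detection: reporter luminescence signal; Times: 1 h compound pre-exposure, 6 h IL-6 stimulation, 37 °C; Benchmarks: IL-6-only high control; Also added: IL-6 stimulus at 33 ng/mL final.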
STAT3 inh: STAT3 signaling inhibition | AID 862 | U3A cells, IL-6 STAT3-luciferase reporter, luminescence; host cell line lacks STAT1 | 190,000 tested, 0.89% active | inhibition, % at 5.5 µM;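 active = inhibition above the mean inhibition across all screened compounds plus 3 SD, cut at about 44% in these data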;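 note: 0% = DMSO only wells and 100% = 100 µM nifuroxazide control wells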
Numbers without * were called inactive. Rows were chosen to be rich in hits. Some 4.3% of all compounds tested hit in one or more screens of this group.

SMILES	STAT1 blocker	STAT1 activator	STAT3 activator	STAT3 inh
COc1ncnc2c1oc1ccccc12	-52	146*	113	-13
CCc1ccc(C(=O)Nc2cc3c(cc2Cl)OCCCO3)cc1	-54	150*	91	15
CCOC(=O)/C=C(\C)Nc1cc(C)nn1-c1ccccc1	-1	102	97	8
CC(=O)Nc1ccc(/C=C/c2ccc3c([N+](=O)[O-])cccc3n2)cc1	-42	136*	96	7
Cc1ccc(-n2nc3c(n2)/C(=N/O)CC/C3=N\O)cc1	-33	130*	91	10
COc1ccccc1C(=O)NCC(=O)N/N=C/c1cn[nH]c1-c1ccccc1	2	96	95	8
CCCCOc1ccc(/C=C/C2=CC(C)(C)NC(=S)N2)cc1OCC	-19	114	101	4
Cc1ccc(NC(=O)C(=O)NCc2ccccn2)cc1	-38	134*	99	4
O=c1c2ccccc2ncn1CCCOc1ccccc1[N+](=O)[O-]	-32	129*	101	-1
CC(C)/C=C1\CCc2c([nH]c3ccccc23)C1=O	-20	116	90	17
CCCCNC(=O)c1onc(CSc2ccccc2CC)c1C(=O)O	3	97	7	120*
CC(C)C(=O)NNc1nc2ccccc2s1	-35	132*	88	17
Cc1ccccc1C(=O)Nc1ccc(N2CCCC2)cc1	-35	131*	93	13
N#Cc1ccc(Cn2ccnc2C(=O)Nc2ccccc2)cc1	-15	114	107	-8
Cc1ccc(N/N=C(\C#N)C(=N)N2CCOCC2)cc1	-41	137*	114	-13
O=C1c2cccc3c(N4CCCCC4)ccc(c23)C(=O)N1c1cccc(O)c1	-32	130*	100	2
Cn1c(N)c(C(=O)COC(=O)c2ncc(Cl)c(Cl)c2Cl)c(=O)n(C)c1=O	15	85	108	-8
Cc1ccc(NC(=O)Nc2ccc3c(c2)OCO3)nc1	-52	149*	97	4
O=C(N/N=C/c1ccc([N+](=O)[O-])cc1)c1ccc2nc[nH]c2c1	-7	106	79	28
O=C(CCl)N=c1sccn1Cc1ccc(Cl)cc1Cl	90*	16	52	60*
O=c1[nH]c2ccccc2nc1/C=C/c1ccc(Cl)cc1	-37	133*	93	11
CCOc1cc(S(=O)(=O)NCc2ccccc2)ccc1Br	2	98	104	5
O=C(CSCc1cccc(F)c1)NCc1ccccc1	-36	133*	101	6
CCn1ccc(C(=O)Nc2ccc(Cl)cn2)n1	-34	131*	95	15
O=C(Nc1cccc(-c2nnc(-c3ccccc3)o2)c1)C1CCCCC1	-36	141*	79	26
SMILES	STAT1 blocker	STAT1 activator	STAT3 activator	STAT3 inh
O=C(c1cc(COc2ccc3ncccc3c2)on1)N1CCCC(O)C1 (centres undefined)	23	78	87	19
O=C(Nc1ccncc1)c1ccc2c(c1)OCCO2	1	100	80	29
NC(=O)c1cccnc1Nc1cccc(F)c1	-15	113	109	-8
CCC(=O)Nc1ccc(NC(=O)c2ccccn2)cn1	-30	130*	90	16
O=C(NC(=S)Nc1cccc(NC(=S)NC(=O)c2ccco2)n1)c1ccco1	0	101	99	4
CCS(=O)(=O)C1=NN2C(=N)/C(=C\c3ccc(SCc4ccco4)o3)C(=O)N=C2S1	-8	108	103	6
CC(C)C(=O)Nc1ncc2c(n1)CC(c1cccs1)CC2=O (centres undefined)	-4	107	99	4
O=C(NC(=S)Nc1cccc(C(F)(F)F)c1)c1csnn1	-4	102	90	16
Cc1cccc(Nc2nc(N)nc(CSc3nccn3C)n2)c1	-40	136*	109	-6
CC1CCC(NC(=O)c2ccc3nc[nH]c3c2)CC1 (centres undefined)	-31	129*	110	-7
CCCS(=O)(=O)N1CCCC(C(=O)c2ccccc2OC)C1 (centres undefined)	10	89	98	7
CC(=O)c1cnc2ncnn2c1C	-5	105	96	8
O=c1c(-c2cc3ccccc3o2)[n+]([O-])c2ccccc2n1OCc1ccccn1	-46	142*	128	-28
O=C(Nc1ccc(NC(=O)c2cccs2)cc1Cl)c1ccco1	-35	131*	94	18
COc1ccccc1NC(=O)c1ccc(NC(=O)CSc2ncn[nH]2)cc1	-6	106	97	2
COCCCNC(=O)c1cccn2c(=O)c3cc4ccccc4cc3nc12	-19	118	90	15
CN=c1scc(-c2ccc([N+](=O)[O-])cc2)n1/N=C/c1ccco1	-21	119	80	30
O=C(Nc1ccc(F)cc1F)c1csc(-c2cccs2)n1	-40	135*	124	-21
COc1cccc(-c2nnc(NC(=O)C3CCCCC3)o2)c1	-4	103	105	-1
Cc1nc2nc(-c3ccccc3)cn2nc1C	-26	122	103	0
O=c1c(/C=N/N2CCOCC2)c(C(F)(F)F)[nH]n1-c1ccccc1	-4	102	110	-5
Clc1ccccc1/C=N/NC1=Nc2cccc3cccc1c23	-90	180*	159*	-67
O=C(Nc1ccc(-c2nc3ccccc3o2)cc1)C1CCCO1 (centres undefined)	-24	140*	67	43
Cn1c(=O)c(C(=O)COC(=O)c2cc(-c3ccco3)nc3ccccc23)c(N)n(CC2CC2)c1=O	-5	104	100	-3
CCC(=O)N1CCN(c2nc3ccccc3s2)CC1	-32	129*	92	11
SMILES	STAT1 blocker	STAT1 activator	STAT3 activator	STAT3 inh
O=C(c1cnc2n(c1=O)CCS2)N1CCN(c2ccc([N+](=O)[O-])cc2)CC1	7	94	95	14
COc1ccc(C2CC(c3c(O)cc(C)oc3=O)=NCCS2)c(OC)c1 (centres undefined)	-38	136*	164*	-66
CCC(Cc1ccccc1)NC(=O)C1=C(C)C(=O)OC12CCC(C)CC2 (centres undefined)	5	95	102	10
Cc1cc(C(=O)COC(=O)c2ccc(O)cc2)c(C)n1Cc1ccco1	-49	149*	108	-12
CC(NC(=O)CCC(=O)c1ccc(F)cc1)C1CC2CCC1C2 (centres undefined)	8	92	105	3
CC(=O)c1cnc2c(-c3ccc(Cl)cc3)c(C)nn2c1C	-3	102	88	16
COc1ccc(-c2nc3c(Br)c(N)c(Br)cc3o2)cc1	-39	135*	178*	-88
CCC(=O)Nc1cccc(-c2cc3ccccc3oc2=O)c1	-38	134*	101	4
c1cncc(-c2nc(NCc3ccco3)c3ccccc3n2)c1	-4	104	125	-26
Cc1ccnc2ccc(-c3nc4ccccc4o3)cc12	-40	136*	153*	-58
Cc1ccc(C)c2[nH]c(=O)c(C(c3nnnn3C(C)(C)C)N3CC=C(c4ccc(F)cc4)CC3)cc12 (centres undefined)	35*	69	106	-10

From PubChem BioAssay
